In publication PMC6180906 (Biochimica et biophysica acta. Molecular and cell biology …, 2018):
“And” between values parts separate entries of the source, which are not always exact repeats. Identical values can stand only once.

How the values were obtained:
Ac28-SMT = Ac28-SMT (Acanthamoeba castellanii, UniProt L8GNG7); details: sterol 5 μM to 150 μM, 150 μM SAM, 80 μg SMT; cited from earlier work
Ac24-SMT = Ac24-SMT (Acanthamoeba castellanii, UniProt L8GKC5); details: sterol 5 μM to 150 μM, 150 μM SAM, 80 μg SMT; cited from earlier work
AcCYP51 [1] = target: T1, AcCYP51 (Acanthamoeba castellanii, UniProt L8GJB3); experiment: CYP51 reconstitution assay, AfCPR1 redox partner, products by GC-MS; assay type: biochemical; details: for AcCYP51 AfCPR kcat: CYP51 reconstitution assay, 50 μM sterol, AfCPR redox partner; for Yield of 14-desmethyl product from substrate by AcCYP51 (GCMS): AfCPR1 redox partner
AcCYP51 [2] = target: T1, AcCYP51; experiment: AcCYP51 sterol ligand binding, spectral titration; details: for AcCYP51 Kd: progressive titration of 4 M AcCYP51 with sterol in 40% (W/V) HPCP
[3] = test system: Acanthamoeba castellanii trophozoites; experiment: Trophozoite growth with cholesterol supplement; assay type: cell-based; details: 10μM in DMSO or as FBS
Procedure, shortened: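 Axenic static cultures of strain ATCC 30010 were grown in 5 ml ATCC medium 712 in T-flasks at 25 °C with occasional hand shaking, seeded with about 1×10^4 trophozoites. The medium was supplemented with FBS, per ATCC medium, or with 10 µM cholesterol in DMSO. Cells were counted along the growth curve, with viability by trypan blue exclusion.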

[4] = test system: Saccharomyces cerevisiae strain GL7; experiment: GL7 sterol auxotroph growth on sterol supplements; assay type: cell-based; details: sterol supplement, 72 h
Procedure, shortened: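 S. cerevisiae GL7 (lanosterol synthase-defective, ergosterol auxotroph) grown in yeast-peptone-dextrose medium with Tween 80 (15 ml/l) and a sterol supplement at 5 mg/l, or no sterol, for 72 h. Cell density was followed to stationary phase. Sterols were recovered from cells and analysed.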

[5] = test system: Acanthamoeba castellanii trophozoites; experiment: Time-dependent killing and regrowth in fresh medium; assay type: cell-based; details: inhibitor at approximate MAC, then fresh medium for a week
[6] = test system: Acanthamoeba castellanii trophozoites; experiment: Trophozoite toxicity assay; assay type: cell-based; details: for IC50: Acanthamoeba castellanii, 48 h, read-out: IC50 against trophozoite growth
Acanthamoeba castellanii = assay type: cell-based
[7] = test system: Acanthamoeba castellanii resting cysts; experiment: Cysticidal / excystment assay; assay type: cell-based; details: cysts from the SDS-treated process

Row | Compound | 28-SMT kcat (Ac28-SMT) | 24-SMT kcat (Ac24-SMT) | AcCYP51 AfCPR kcat (AcCYP51 [1]) | further results
1 | CC(C)=CCC[C@@H](C)[C@H]1CC[C@@]2(C)C3=C(CC[C@]12C)[C@@]1(C)CC[C@H](O)C[C@@H]1CC3 [compound 35, 14α-Methylcholest-8,24(25)-dienol] | 0.0065 ± 0.00033 s⁻¹ | 0.025 ± 0.00083 s⁻¹ | 0.0267 ± 0.0013 s⁻¹ | –
2 | C=C(CC[C@@H](C)[C@H]1CC[C@@]2(C)C3=C(CC[C@]12C)[C@@]1(C)CC[C@H](O)[C@@H](C)[C@@H]1CC3)C(C)C [compound 10] | 0 s⁻¹ | 0 s⁻¹ | 0.127 ± 0.00083 s⁻¹ | Yield of 14-desmethyl product from substrate by AcCYP51 (GCMS) (AcCYP51 [1]; listed as obtusifoliol): < 95% and 95%; AcCYP51 AfCPR kcat (AcCYP51 [1]; listed as obtusifoliol): 0.127 s⁻¹; Kd (AcCYP51 [2]): 41 ± 3 µM
3 | CC(C)=CCC[C@@H](C)[C@H]1CC[C@@]2(C)C3=C(CC[C@]12C)[C@@]1(C)CC[C@H](O)[C@@H](C)[C@@H]1CC3 [compound 37, 4α, 14α-Dimethylcholesta-8,24(25)-dienol] | 0.0123 ± 0.00033 s⁻¹ | 0.025 ± 0.00067 s⁻¹ | 0 s⁻¹ | –
4 | CC(C)CCC[C@@H](C)[C@H]1CC[C@H]2[C@@H]3CC=C4C[C@@H](O)CC[C@]4(C)[C@H]3CC[C@]12C [cholesterol] | – | – | – | Effect of supplement on trophozoite growth [3]: only a minor stimulation effect
5 | C=C(CCC(C)C1CCC2(C)C3=C(CCC12C)C1(C)CCC(O)C(C)(C)C1CC3)C(C)C (stereo not drawn) [compound 32, Lanosta-8,24(28)-dienol] | – | – | 0.0533 ± 0.00067 s⁻¹ | Kd (AcCYP51 [2]): 51 ± 10 µM
6 | C=C(CC[C@@H](C)[C@H]1CC[C@H]2C3=CC[C@H]4[C@H](C)[C@@H](O)CC[C@]4(C)[C@H]3CC[C@]12C)C(C)C [compound 14, 4α-Methylergosta-7, 24(28)-dienol] | 0.0133 ± 0.00067 s⁻¹ | 0 s⁻¹ | 0 s⁻¹ | –
7 | CC(C)=CCC[C@@H](C)[C@H]1CC[C@@]2(C)[C@@H]3CC[C@H]4C(C)(C)[C@@H](O)CC[C@@]45C[C@@]35CC[C@]12C [compound 21, Cycloart-24(25)-enol] | 0.0075 ± 0.0005 s⁻¹ | 0.025 ± 0.0012 s⁻¹ | 0 s⁻¹ | Yield of 14-desmethyl product from substrate by AcCYP51 (GCMS) (AcCYP51 [1]): no metabolism occurred; Kd (AcCYP51 [2]): 18 ± 5 µM
8 | CC[C@@H](C=C[C@@H](C)[C@H]1CC[C@H]2C3=CC=C4C[C@@H](O)CC[C@]4(C)[C@H]3CC[C@]12C)C(C)C [compound 11, Poriferasta-5,7,22-trienol] | – | – | – | GL7 cell density at stationary phase / growth arrest [4]: 1 × 10^8 cells/ml
9 | CC[C@@H](C=C[C@@H](C)[C@H]1CC[C@H]2[C@@H]3CC=C4C[C@@H](O)CC[C@]4(C)[C@H]3CC[C@]12C)C(C)C [compound 6, Poriferasta-5,22 -dienol] | – | – | – | GL7 cell density at stationary phase / growth arrest [4]: 1 × 10^8 cells/ml
10 | C=C(CC[C@@H](C)[C@H]1CC[C@@]2(C)[C@@H]3CC[C@H]4C(C)(C)[C@@H](O)CC[C@@]45C[C@@]35CC[C@]12C)C(C)C [compound 27, Cycloart-24(28)-enol] | 0.00383 ± 0.00083 s⁻¹ | 0 s⁻¹ | 0 s⁻¹ | AcCYP51 Kd (AcCYP51 [2]): No fit
11 | CC(C)=CCCC(C)C1CCC2(C)C3=CCC4C(C)(C)C(O)CCC4(C)C3CCC12C (stereo not drawn) [compound 36, Lanosta-7,24(25)-dienol] | – | – | 0 s⁻¹ | –
12 | CC(C)[C@@H](C)/C=C/[C@@H](C)[C@H]1CC[C@H]2C3=CC=C4C[C@@H](O)CC[C@]4(C)[C@H]3CC[C@]12C [compound 2, Ergosta-5,7,22-trienol] | – | – | – | GL7 cell density at stationary phase / growth arrest [4]: ~1 × 10^8 cells/ml
13 | C[C@H](CCCN(C)C)[C@H]1CC[C@@]2(C)[C@@H]3CC[C@H]4C(C)(C)[C@@H](O)CC[C@@]45C[C@@]35CC[C@]12C [25-azacycloartanol] | – | – | – | Growth after 48 h treated pellets were transferred to fresh medium [5]: no growth; IC50 [6]: 0.025 µM; MAC (minimum amoebicidal concentration) ([6]; lowest concentration with no visible live trophozoites, 48 hr): 1 to 3 µM
14 | C=C(CC[C@@H](C)[C@H]1CC[C@@]2(C)[C@@H]3CC[C@H]4[C@H](C)[C@@H](O)CC[C@@]45C[C@@]35CC[C@]12C)C(C)C [compound 24, 4α-Methylcycloart-24(28)-enol] | – | – | 0.00067 ± 0.00017 s⁻¹ | Yield of 14-desmethyl product from substrate by AcCYP51 (GCMS) (AcCYP51 [1]): ~ 1%; AcCYP51 Kd (AcCYP51 [2]): No fit
15 | C[C@@H](c1ncncc1F)[C@](O)(Cn1cncn1)c1ccc(F)cc1F [voriconazole, reference compound] | – | – | – | Growth after 48 h treated pellets were transferred to fresh medium [5]: a few thousand trophozoites were evident; IC50 [6]: 0.14 µM; Number of cells at 48 h (Acanthamoeba castellanii; reduced by a factor of 10, most dead by trypan blue staining): 2–3 × 10^4 cells/ml
16 | CC(C)[C@@H](C)/C=C/[C@@H](C)[C@H]1CC[C@H]2[C@@H]3CC=C4C[C@@H](O)CC[C@]4(C)[C@H]3CC[C@]12C [compound 1, Ergosta-5,22-dienol] | – | – | – | GL7 cell density at stationary phase / growth arrest [4]: 1 × 10^8 cells/ml
17 | CC(C)CCC[C@@H](C)[C@H]1CC[C@@]2(C)C3=C(CC[C@]12C)[C@@]1(C)CC[C@H](O)C(C)(C)[C@@H]1CC3 [compound 34, Lanost-8-enol] | – | – | 0.0333 ± 3.3e-05 s⁻¹ | –
18 | CC(C)=CCC[C@@H](C)[C@H]1CC[C@@]2(C)C3=C(CC[C@]12C)[C@@]1(C)CC[C@H](O)C(C)(C)[C@@H]1CC3 [compound 33, Lanosta-8,24(25)-dienol] | 0.00383 ± 0.00017 s⁻¹ | 0.025 ± 0.00017 s⁻¹ | 0.0283 ± 0.00017 s⁻¹ | Kd (AcCYP51 [2]): 46 ± 3 µM
19 | O=c1[nH]c(=O)n([C@H]2C[C@H](O)[C@@H](CO)O2)cc1F [FUdR, 5-fluor-2-deoxyuridine] | – | – | – | Excystment of resting cysts into trophozoites under treatment [7]: easily excysted into trophozoites by 3 days; Encysted cells alive by trypan blue staining (Acanthamoeba castellanii; cultures with inhibitor at stationary phase of control): > 95%
